Several values for one entry are separate records, joined by “and”; a condition that tells them apart may be missing. Equal entries are not always repeated.
Key:
[1] = Percentage toxicity measured as death of mice.; type: organism-based; parameters: concentration or dose not given beside the values; conditions: mouse, in vivo; read-out: Death
Canis familiaris [2] = species on record: Canis familiaris; experiment: (§1) The dose at which toxicity was measured; type: organism-based, Canis lupus familiaris; conditions: dog, in vivo
In short: (§2)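 Adult female dogs (6.7–14.5 kg) had two-stage ligation of the left anterior descending coronary artery the day before testing. After control ventricular rate, % ectopic beats and mean arterial pressure were recorded, the drug (HCl salt, isotonic solution) was infused iv without anesthesia at 0.1, 0.5 or 1.0 (mg/kg)/min, mostly 0.5. Infusion continued until the arrhythmia was abolished or cardiovascular/CNS toxicity appeared. Cumulative dose is given in mmol/kg; toxicity included convulsion and P-R prolongation ≥25%.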

Mus musculus [3] = experiment: Protection against chloroform induced arrhythmias was measured in mice after sc administration at given dose; type: functional
In short: (§3)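 Groups of 10 unanesthetized mice got sc injection of drug in 0.9% saline. After 20 min observation they were placed one by one in chloroform-vapor-saturated air. When breathing stopped, the thorax was opened and the heart inspected by eye; coordinated ventricular contractions counted as protected.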

Canis familiaris [4] = species on record: Canis familiaris; experiment: as §1; type: organism-based, Canis lupus familiaris; parameters: unit: mmol/kg; conditions: dog, in vivo; in short: as §2
Canis familiaris [5] = experiment: Ventricular rate was measured in anesthetized dog at 0.026 dose; type: functional, Canis lupus familiaris, Heart
Mus musculus [6] = species on record: Mus musculus; experiment: Percentage toxicity measured as ataxia.; type: organism-based; conditions: in vivo
In short: (§4)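 Mice (groups of 10) were dosed sc with drug in 0.9% saline and watched for 20 min for overt toxicity (ataxia, convulsions, loss of righting reflex, death) before chloroform exposure.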

Canis familiaris [7] = experiment: Ventricular rate was measured in anesthetized dog at 0.053 dose; type: functional, Canis lupus familiaris, Heart; conditions: in the assay text read “unanesthetized dog” for “anesthetized dog”; in short: as §2
Mus musculus [8] = species on record: Mus musculus; experiment: Percentage toxicity measured as loss of righting reflex.; type: organism-based; conditions: in vivo; in short: as §4
Canis familiaris [9] = experiment: % ectopic beats was measured in anesthetized dog at 0.053 dose; type: functional, Canis lupus familiaris, Heart; conditions: in the assay text read “unanesthetized” for “anesthetized”
In short: (§5)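 Adult female dogs (6.7–14.5 kg) had the left anterior descending coronary artery ligated in two stages the day before testing. Dogs were unanesthetized. Ectopic beats (% of ventricular rate) and mean arterial pressure were read at maximal antiarrhythmic effect against the cumulative dose.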

Canis familiaris [10] = experiment: MABP value was measured in anesthetized dog at 0.053 dose; type: functional, Canis lupus familiaris; conditions: in the assay text read “unanesthetized dog” for “anesthetized dog”; in short: as §2
Canis familiaris [11] = experiment: % ectopic beats was measured in anesthetized dog at 0.026 dose; type: functional, Canis lupus familiaris, Heart; conditions: in the assay text read “unanesthetized” for “anesthetized”; in short: as §5
Mus musculus [12] = species on record: Mus musculus; experiment: Percentage toxicity measured as convulsions.; type: organism-based; conditions: in vivo; in short: as §4
Canis familiaris [13] = experiment: MABP value was measured in anesthetized dog at 0.026 dose; type: functional, Canis lupus familiaris; conditions: in the assay text read “unanesthetized dog” for “anesthetized dog”; in short: as §5
Mus musculus [14] = experiment: Protection against chloroform induced arrhythmias in mice after subcutaneous administration at 100 mg/kg dose.; type: functional; in short: as §3
Canis familiaris [15] = experiment: Ventricular rate was measured in anesthetized dog at 0.042 dose; type: functional, Canis lupus familiaris, Heart; conditions: in the assay text read “unanesthetized dog” for “anesthetized dog”; in short: as §2
Canis familiaris [16] = experiment: Ventricular rate was measured in anesthetized dog at 0.005 dose; type: functional, Canis lupus familiaris, Heart; conditions: in the assay text read “unanesthetized dog” for “anesthetized dog”; in short: as §2
Canis familiaris [17] = experiment: % ectopic beats was measured in anesthetized dog at 0.029 dose.; type: functional, Canis lupus familiaris, Heart; conditions: in the assay text read “unanesthetized” for “anesthetized”; in short: as §5
Canis familiaris [18] = species on record: Canis familiaris; experiment: Toxicity of the compound; type: organism-based, Canis lupus familiaris; conditions: dog, in vivo; in short: as §2
Canis familiaris [19] = experiment: % ectopic beats was measured in anesthetized dog at 0.005 dose.; type: functional, Canis lupus familiaris, Heart; conditions: in the assay text read “unanesthetized” for “anesthetized”; in short: as §5
Canis familiaris [20] = experiment: MABP value was measured in anesthetized dog at 0.042 dose.; type: functional, Canis lupus familiaris; conditions: in the assay text read “unanesthetized dog” for “anesthetized dog”; in short: as §2
Canis familiaris [21] = experiment: % ectopic beats was measured in anesthetized dog at 0.026 dose.; type: functional, Canis lupus familiaris, Heart; conditions: in the assay text read “unanesthetized” for “anesthetized”; in short: as §5
Canis familiaris [22] = species on record: Canis familiaris; experiment: The dose at which toxicity was measured.; type: organism-based, Canis lupus familiaris; conditions: dog, in vivo; in short: as §2
Canis familiaris [23] = experiment: Ventricular rate was measured in anesthetized dog at 0.029 dose; type: functional, Canis lupus familiaris, Heart; conditions: in the assay text read “unanesthetized dog” for “anesthetized dog”; in short: as §2
Canis familiaris [24] = experiment: % ectopic beats was measured in anesthetized dog at 0.021d ose.; type: functional, Canis lupus familiaris, Heart; conditions: in the assay text read “unanesthetized” for “anesthetized”; in short: as §5
Canis familiaris [25] = experiment: % ectopic beats was measured in anesthetized dog at 0.042 dose.; type: functional, Canis lupus familiaris, Heart; conditions: in the assay text read “unanesthetized” for “anesthetized”; in short: as §5
Canis familiaris [26] = experiment: MABP value was measured in anesthetized dog at 0.017 dose.; type: functional, Canis lupus familiaris; conditions: in the assay text read “unanesthetized dog” for “anesthetized dog”; in short: as §5
Canis familiaris [27] = experiment: Ventricular rate was measured in anesthetized dog at 0.021 dose; type: functional, Canis lupus familiaris, Heart; conditions: in the assay text read “unanesthetized dog” for “anesthetized dog”; in short: as §2
Canis familiaris [28] = experiment: MABP value was measured in anesthetized dog at 0.005 dose.; type: functional, Canis lupus familiaris; conditions: in the assay text read “unanesthetized dog” for “anesthetized dog”; in short: as §5
Mus musculus [29] = experiment: Protection against chloroform induced arrhythmias was measured in mice after sc administration at given dose.; type: functional; conditions: Mus musculus, sc; read-out: ED50; in short: as §3
Canis familiaris [30] = experiment: Ventricular rate was measured in anesthetized dog at given 0.017 dose; type: functional, Canis lupus familiaris, Heart; conditions: in the assay text read “unanesthetized” for “anesthetized”
In short: (§6)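 Adult female dogs (6.7–14.5 kg) had ventricular arrhythmias from two-stage ligation of the left anterior descending coronary artery the day before. Ventricular rate (bpm) was read at maximal antiarrhythmic effect against cumulative dose.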

Canis familiaris [31] = species on record: Canis familiaris; experiment: Blood level was measured in […] at 0.017 dose.; type: functional, Canis lupus familiaris
Canis familiaris [32] = experiment: % ectopic beats was measured in anesthetized dog at 0.017 dose.; type: functional, Canis lupus familiaris, Heart; conditions: in the assay text read “unanesthetized” for “anesthetized”; in short: as §5
Canis familiaris [33] = experiment: MABP value was measured in anesthetized dog at 0.026 dose.; type: functional, Canis lupus familiaris; conditions: in the assay text read “unanesthetized dog” for “anesthetized dog”; in short: as §5
Canis familiaris [34] = species on record: Canis familiaris; experiment: Toxicity of blood level was measured; type: organism-based, Canis lupus familiaris; conditions: dog, in vivo
In short: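 In coronary-ligated conscious dogs under iv infusion, blood was sampled at toxicity. Drug was extracted with methylene chloride at pH 10.3 (ammonium citrate/ammonia) with another analogue as internal standard, then derivatized with heptafluorobutyrylimidazole. Assay was GC-FID on 3% JXR, quantified from drug/internal standard peak-height ratio against standard curves; results in μmol/mL.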

Canis familiaris [35] = experiment: MABP value was measured in anesthetized dog at 0.021d ose.; type: functional, Canis lupus familiaris; conditions: in the assay text read “unanesthetized dog” for “anesthetized dog”; in short: as §5
Canis familiaris [36] = experiment: MABP value was measured in anesthetized dog at 0.029 dose.; type: functional, Canis lupus familiaris; conditions: in the assay text read “unanesthetized dog” for “anesthetized dog”; in short: as §5
Canis familiaris [37] = experiment: Blood level was measured in anesthetized dog at 0.029 dose.; type: functional, Canis lupus familiaris
Canis familiaris [38] = experiment: MABP value was measured in anesthetized dog at 0.21+/-0.19 dose.; type: functional, Canis lupus familiaris
Mus musculus [39] = experiment: Ataxia was measured in mice after sc administration at given dose.; type: functional
In short: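 Mice in groups of 10 received drug sc in 0.9% saline and were watched 20 min for overt toxicity before chloroform exposure. At least three doses were given.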

Canis familiaris [40] = experiment: Ventricular rate was measured in anesthetized dog at 0.21+/-0.19 dose; type: functional, Canis lupus familiaris, Heart; conditions: in the assay text read “unanesthetized” for “anesthetized”; in short: as §6
Canis familiaris [41] = experiment: % ectopic beats was measured in anesthetized dog at 0.21+/-0.19 dose; 4+/-3; type: functional, Canis lupus familiaris, Heart

For CCN(CC)CCN1C(=O)CC2(CCCc3ccc(O)cc32)C1=O (stereo not given), the mortality [1] was 0%, the Cumulative dose (Canis familiaris [2]) was 0.042 and the ED50 (Mus musculus [3]) was 150 µmol/kg. It also gave a Cumulative dose (Canis familiaris [4]) of 0.026 mM/kg, a Ventricular rate (Canis familiaris [5]) of 132 beats min-1 and an Ataxia (Mus musculus [6]) of 0%. For the same molecule, the Ventricular rate (Canis familiaris [7]) was 102 beats min-1, the “Loss of righting reflex” value (Mus musculus [8]) was 0% and the Etopic beats (Canis familiaris [9]) was 7%. The MABP (Canis familiaris [10]) was 135 mmHg, the Etopic beats (Canis familiaris [11]) was 3% and the Convulsion (Mus musculus [12]) was 0%. For the same molecule, the MABP (Canis familiaris [13]) was 130 mmHg and the Protection (Mus musculus [14]) was 90%.

CCN(CC)CCCCN1C(=O)CC2(CCCc3ccc(O)cc32)C1=O (stereo not given) gave a Ventricular rate (Canis familiaris [15]) of 147 beats min-1, a Ventricular rate (Canis familiaris [16]) of 162 beats min-1 and a mortality [1] of 0%. It also gave an Etopic beats (Canis familiaris [17]) of 0%, a Blood level (Canis familiaris [18]) of 0.01 uM ml-1 and an Etopic beats (Canis familiaris [19]) of 2%. For the same molecule, the MABP (Canis familiaris [20]) was 100 mmHg, the Etopic beats (Canis familiaris [21]) was 0% and the Cumulative dose (Canis familiaris [22]) was 0.063. For the same molecule, the Ventricular rate (Canis familiaris [23]) was 141 beats min-1, the Etopic beats (Canis familiaris [24]) was 0% and the Cumulative dose (Canis familiaris [4]) was > 0.058 and > 0.126. The Etopic beats (Canis familiaris [25]) was 0%, the Ventricular rate (Canis familiaris [5]) was 132 beats min-1 and the Ataxia (Mus musculus [6]) was 0%. The MABP (Canis familiaris [26]) was 95 mmHg, the Ventricular rate (Canis familiaris [27]) was 168 beats min-1 and the MABP (Canis familiaris [28]) was 80 mmHg. For the same molecule, the ED50 (Mus musculus [29]) was 130 µmol/kg, the Ventricular rate (Canis familiaris [30]) was 153 beats min-1 and the “Loss of righting reflex” value (Mus musculus [8]) was 0%. For the same molecule, the Blood level (Canis familiaris [31]) was 0.016 uM ml-1, the Etopic beats (Canis familiaris [32]) was 2% and the MABP (Canis familiaris [33]) was 90 mmHg. It also gave a Blood level (Canis familiaris [34]) greater than 28 µM, a Convulsion (Mus musculus [12]) of 0% and an MABP (Canis familiaris [35]) of 70 mmHg. For the same molecule, the MABP (Canis familiaris [36]) was 90 mmHg, the Blood level (Canis familiaris [37]) was 0.007 uM ml-1 and the Protection (Mus musculus [14]) was 100%.

With CCN(CC)CC(=O)Nc1c(C)cccc1C [LIDOCAINE] the mortality [1] was 0%, the Cumulative dose (Canis familiaris [22]) was 0.27 and the MABP (Canis familiaris [38]) was 101 mmHg. It also gave an Ataxia (Mus musculus [6]) of 100%, an ED50 (Mus musculus [39]) of 180 µmol/kg and an ED50 (Mus musculus [29]) of 260 µmol/kg. The “Loss of righting reflex” value (Mus musculus [8]) was 100%, the Ventricular rate (Canis familiaris [40]) was 133 beats min-1 and the Etopic beats (Canis familiaris [41]) was 4%. It also gave a Convulsion (Mus musculus [12]) of 100% and a Protection (Mus musculus [14]) of 100%.
